In the library only some 1.5% were active in any assay of this set; here they are far more common.
SUMO Mot1 rescue: SUMOylation pathway inhibition by Mot1-301 growth rescue. S. cerevisiae Mot1-301 growth rescue, ATP luminescence, 38.5C; percent above DMSO median, 100 means doubled. growth rescue, % at 18.8 µM. 320,000 compounds, 1% hits. AID 2716;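 active means every valid replicate shows activation above 250% relative to neutral control wells; inactive means the rest, any valid replicate at or below 250%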
Cneo AK release: causes C. neoformans cell lysis; 360,000 compounds, 0.2% hits; adenylate kinase release luminescence, 4 h; normalised: neutral wells 0, clomiphene wells 100; lysis activity, % at 15 µM;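 active means mean lysis activity across replicates of at least 80%, whatever share of replicates individually reach that level; inactive means mean lysis activity below 80%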
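Material: C. neoformans cells | Amount: Yeast cell density of 5 × 10^6 cells/mL | Medium: Fresh YPD growth medium | Dosing: Single dose | Times: Static 4 h at 37 °C with compound, 1 h detection | Detection: AK luminescence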
Statin myotox sup: suppressors of simvastatin-induced myotoxicity in C2C12 myotubes; ATP luminescence, 48 h; scaled: DMSO 0, geranylgeraniol control 100; rescue of ATP level, % at 7.49 µM; 330,000 compounds, 0.78% hits;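 active means mean ATP rescue above about 67%, or every replicate alone reaching that limit, limit read from the data, passing the limit was not always enough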;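 further: myotubes were challenged with 10 µM simvastatin during compound exposure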
Numbers stand for hits; – = inactive; · = no result shown.

SMILES	SUMO Mot1 rescue	Cneo AK release	Statin myotox sup
CC(C)NC(=O)N[C@H]1CC[C@@H](CCn2cc(-c3ccccc3)nn2)O[C@@H]1CO	·	–	–
COCC#Cc1cnc2c(c1)C(=O)N([C@@H](C)CO)C[C@@H](C)[C@@H](CN(C)S(=O)(=O)c1cn(C)cn1)O2	·	–	–
CCOC(=O)CS(=O)(=O)c1ccccc1	·	–	–
O=C(NCC[C@H]1CC[C@H](NC(=O)C2CCC2)[C@@H](CO)O1)c1cc(Cl)cc(Cl)c1	·	–	–
COc1ccccc1/C=C/C=N/NC(=O)c1cc(-c2ccc(C)o2)[nH]n1	308	·	–
Cc1cc(C)cc(OCC(O)CN2CCN(Cc3ccc4c(c3)OCO4)CC2)c1 (centres undefined)	310	·	·
Nc1nc(-c2ccco2)nn1C(=O)CCc1ccccc1	–	–	113.2
CC(C)C#Cc1cnc2c(c1)C(=O)N([C@@H](C)CO)C[C@H](C)[C@@H](CN(C)C(=O)Nc1ccccc1)O2	·	–	–
Cc1ccc(NC(=O)Cn2c(=O)c(C)nc3ccccc32)cc1	–	·	·
O=C(c1csc(Nc2cccc3ccccc23)n1)N1CCCC1	607.2	–	–
COc1ccc(S(=O)(=O)N2CC[C@@H]3[C@H]2c2cc(C#Cc4ccccc4OC)ccc2N[C@@H]3CO)cc1	·	–	–
Cc1noc(C)c1NC(=O)N(C)C[C@H]1Oc2ccc(NC(=O)CCN3CCOCC3)cc2C(=O)N([C@@H](C)CO)C[C@H]1C	·	–	·
CC(C)NC(=O)Nc1ccc2c(c1)C(=O)N([C@@H](C)CO)C[C@@H](C)[C@H](CN(C)C(=O)c1ccncc1)OCCCC[C@H](C)O2	·	115	·
Cc1noc(C)c1S(=O)(=O)N(C)C[C@@H]1Oc2ccc(NC(=O)Nc3cccc4ccccc34)cc2CC(=O)N([C@@H](C)CO)C[C@H]1C	·	–	–
CC(C)(C)OC(=O)N[C@@H](Cc1ccccc1)c1nnc(S(=O)(=O)Cc2cccc(F)c2)o1	275	·	·
CCNC(=O)C[C@H]1CC[C@@H]2[C@@H](COc3ccc(NC(=O)Cc4cccs4)cc3C(=O)N2C)O1	·	–	–
COc1cc(OC)cc(C(=O)N[C@H](C(=O)Nc2cccc(S(=O)(=O)N3CCCC3)c2)C(C)C)c1	720.3	–	–
O=C(NC(=S)NCCN1CCOCC1)c1ccccc1Cl	–	–	–
COc1ccc(CCNC(=O)c2cc(-c3cccs3)on2)cc1OC	–	–	–
Cc1ccc(NC(=O)CN(C)C(=O)c2cccc(S(=O)(=O)NCc3ccccc3)c2)cc1	–	·	–
O=C(CCN1CCCCC1)NCC[C@H]1CC[C@@H](NC(=O)C2CCCC2)[C@@H](CO)O1	·	–	–
COc1ccc(N(C(=O)c2ccco2)C(C(=O)NC2CCCC2)c2ccncc2)cc1OC (centres undefined)	275	–	–
CCC(=O)N1[C@H](CO)[C@H](c2ccc(-c3ccccc3)cc2)[C@@H]1CNC(=O)COC	·	–	–
C[C@@H]1CCCCO[C@H](CN(C)C(=O)Nc2ccc(C(F)(F)F)cc2)[C@H](C)CN([C@H](C)CO)C(=O)c2cc(NS(=O)(=O)c3cn(C)cn3)ccc2O1	·	–	·
CCOC(=O)c1cnc(-c2cccc(OC)c2)[nH]c1=O	–	–	–
SMILES	SUMO Mot1 rescue	Cneo AK release	Statin myotox sup
CCC1(CC)C(=O)NC(=O)NC1=Nc1cccc(OC)c1	–	–	117
CC(C)c1cn(CC[C@H]2CC[C@@H](NS(=O)(=O)c3ccc(Cl)cc3)[C@@H](CO)O2)nn1	·	–	–
Cc1cc(C)cc(NC(=O)Cn2nnc(C(=O)NCc3ccccc3Cl)c2N)c1	–	–	–
N/C(=N/OC(=O)c1ccccc1F)c1nonc1N	–	·	·
COc1ccc(C#Cc2cnc3c(c2)C(=O)N([C@@H](C)CO)C[C@@H](C)[C@H](CN(C)C(=O)Nc2cccc(OC)c2)O3)cc1	·	·	112
CO[C@@H]1CN(C)C(=O)c2ccc(NC(=O)c3cnccn3)cc2OC[C@@H](C)N(C)C[C@H]1C	·	–	–
C[C@H](CO)N1C[C@H](C)[C@H](CN(C)S(=O)(=O)c2ccc(F)cc2)OCCCC[C@H](C)Oc2ccc(NS(C)(=O)=O)cc2C1=O	·	–	105
NCCOc1ccccc1-c1ccccc1	–	–	–
CC(SCc1cn2cc(Cl)ccc2n1)C(=O)O (centres undefined)	–	·	108
Cn1c(C(=O)NCCC2=CCCCC2)cc2c(=O)n3ccccc3nc21	–	–	–
Cc1cc(NC(=O)C(C)SCC(=O)O)no1 (centres undefined)	–	·	·
CCN(CC)CC(=O)NC12CC3CC(CC(C3)C1)C2	–	–	·
CC(Sc1nncn1C)C(=O)Nc1ccc(Cl)cn1 (centres undefined)	–	–	·
CO[C@@H]1CN(C)C(=O)c2cc(NC(=O)Nc3ccc4c(c3)OCO4)ccc2OC[C@H](C)NC[C@@H]1C	·	–	–
O=C(CS(=O)(=O)c1ccccc1)Nc1ncc([N+](=O)[O-])s1	–	–	–
CCCC(=O)NC(=S)Nc1cccc(C(C)=O)c1	–	–	114
C[C@H]1CCCCO[C@@H](CN(C)C(=O)c2ccccc2)[C@@H](C)CN([C@@H](C)CO)C(=O)c2cc(NC(=O)NC3CCCCC3)ccc2O1	·	–	–
C=CCCCCCCCCc1nc(SCC(=O)O)n[nH]1	–	–	–
COc1ccc(N/C=C(\C#N)c2ccc(OCCCF)cc2)cc1	–	–	·
CCN1[C@@H]2Cn3c(ccc(/C=C/c4ccccc4)c3=O)[C@H]1[C@@H](C(=O)N1CCCCC1)[C@@H]2CO	·	·	–
O=C(Cc1ccccc1)NCc1cccnc1	–	–	–
O=C(CCS(=O)(=O)c1ccccc1)Nc1ncc([N+](=O)[O-])s1	–	–	74.8
Cc1noc(C)c1Cc1c(Cl)cccc1Cl	–	–	–
Cc1nn(C(C)(C)C)c(OC(=O)c2ccc3c(c2)OCO3)c1Sc1ccccc1	–	–	·
O=C(O)C1CCC(=O)N(C2CCCCC2)C1c1ccccc1Cl (centres undefined)	–	–	–
SMILES	SUMO Mot1 rescue	Cneo AK release	Statin myotox sup
COc1cc(OC)cc(C(=O)NCc2cccnc2)c1	–	–	129
C=CCOc1cccc(C2C(C(=O)c3ccc(C)o3)=C(O)C(=O)N2Cc2ccncc2)c1 (centres undefined)	–	–	110.2
CCOC(=O)C1C(c2cc(OC)c(O)c(OC)c2)NC(=S)NC1(O)C(F)(F)F (centres undefined)	–	–	–
CNC(=O)C[C@H]1CC[C@@H]2[C@H](COc3ccc(NC(=O)Nc4c(C)noc4C)cc3C(=O)N2C)O1	·	–	–
Cc1ccccc1CS(=O)(=O)c1nnc([C@H](CC(C)C)NC(=O)OC(C)(C)C)o1	–	–	–
Cc1ccc(Cn2c(C)c3cnn(CC(=O)NC4CCCC4)c(=O)c3c2C)cc1	–	–	–
O=C(C1CCOCC1)N1CC[C@@H]2[C@H](CO)Nc3ccc(-c4ccc(F)cc4)cc3[C@@H]21	·	–	–
O=C(N/C(=C\c1cccs1)C(=O)N1CCCCCC1)c1ccccc1	312	–	–
CCOC(=O)C1CCN(CC(O)COC(CC)c2ccccc2)CC1 (centres undefined)	307.5	–	–
COc1ccc(NC(=O)N(C)C[C@H]2OCCCC[C@@H](C)Oc3ccc(NS(=O)(=O)c4c(C)noc4C)cc3C(=O)N([C@H](C)CO)C[C@H]2C)cc1	·	–	–
CC(C)CCOc1ccc(Cl)cc1CN1CCOCC1	313.2	–	–

Screening results from PubChem BioAssay.
